This is an account of results in ChEMBL document CHEMBL6177914, “Human microbiome derived synthetic antimicrobial peptides with activity against Gram-negative, Gram-positive, and antibiotic resistant bacteria” (RSC Med Chem, 2025).

Converted amounts (≈) assume the structure as drawn. The source made the active and inactive calls. No cut-off for these calls is given here.

The test system of series [1] is Staphylococcus aureus. Nature of the series: Bactericidal activity against methicillin resistant Staphylococcus aureus BAA 2313 assessed as inhibition of bacterial growth at MIC concentration incubated for 48 hrs by broth microdilution assay. Format: functional, organism-based. The essentials:
(§1)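 Plates were incubated 48 h at 37 °C and examined for colonies. A fidaxomicin-treated culture at 1 µM served as the control.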
For orientation: Broth dilution looks for growth in wells or tubes with falling amounts of substance.

Series [2] concerns Enterococcus faecium. The series is described as follows: Bactericidal activity against vancomycin resistant Enterococcus faecium BAA 2317 assessed as inhibition of bacterial growth at MIC concentration incubated for 48 hrs by broth microdilution assay. Format: functional, organism-based. The essentials: as §1
Series [3] concerns Clostridioides difficile. Nature of the series: Antibacterial activity against Clostridium difficile ATCC 43602 assessed as inhibition of bacterial growth incubated for 24 hrs by absorbance based microplate reader analysis. Format: functional. Conditions: read-out: MIC100.
A short description of series [4]: Retention time of compound by RP-HPLC analysis. Format: physicochemical. In short, it runs like this:
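Analytical reversed-phase HPLC.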

The test system of series [5] is Enterococcus faecium. The series is described as follows: Antibacterial activity against vancomycin resistant Enterococcus faecium BAA 2317 assessed as inhibition of bacterial growth incubated for 24 hrs by absorbance based microplate reader analysis. Format: functional. Conditions: for MIC: read-out: MIC100. In short, it runs like this: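 Broth microdilution. A single colony was grown 24 h in its recommended broth, then diluted 1:10 000 in the same medium. Peptide serial dilutions were added from DMSO stock at 4 µL per 196 µL inoculated medium. Plates were incubated aerobically or anaerobically as each pathogen requires, at 37 °C for 24 h, and OD600 was read. MIC was the lowest concentration giving 100% growth inhibition. Duplicate wells; assay repeated five times independently.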

The test system of series [6] is Escherichia coli. Nature of the series: Antibacterial activity against Escherichia coli ATCC 33694 assessed as inhibition of bacterial growth incubated for 24 hrs by absorbance based microplate reader analysis. Format: functional. In short, it runs like this:
(§2)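 Broth microdilution. An overnight single-colony culture in recommended broth was diluted 1:10 000, and peptide serial dilutions in DMSO were added (4 µL into 196 µL). Plates incubated 24 h at 37 °C, aerobic or anaerobic as required, then OD600 read. Inhibition was calculated against pathogen-only and blank wells.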

In series [7] the test system is Clostridioides difficile. The series is described as follows: Bactericidal activity against Clostridium difficile ATCC 43602 assessed as inhibition of bacterial growth at MIC concentration incubated for 48 hrs by broth microdilution assay. Format: functional, organism-based. The essentials: (§3)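 From broth-microdilution wells showing no growth, 10 µL was spotted onto agar and incubated 48 h at 37 °C. Plates were inspected for colonies. Fidaxomicin at 1 µM served as control.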

In series [8] the test system is Salmonella enterica. Nature of the series: Bactericidal activity against Salmonella enterica ATCC 13314 assessed as inhibition of bacterial growth at MIC concentration incubated for 48 hrs by broth microdilution assay. Format: functional, organism-based. The essentials:
as §3

For series [9], the system named is Listeria monocytogenes. The series is described as follows: Bactericidal activity against Listeria monocytogenes ATCC 15313 assessed as inhibition of bacterial growth at MIC concentration incubated for 48 hrs by broth microdilution assay. Format: functional, organism-based. The essentials:
as §3

Series [10] concerns Caco-2. Nature of the series: Anti-inflammatory activity in human Caco-2 cells infected with Clostridium difficile ATCC 43602 assessed as reduction in IL-6 level at MIC concentration by ELISA relative to control. Format: functional. More on the design: scale not given: the % may be the effect or the level left. In short, it runs like this: (§4)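 Caco-2 cells grown in DMEM + 10% FBS, 37 °C, 5% CO2, to 90% confluence, then seeded 30 000 cells/well and held 24 h. C. difficile was grown overnight anaerobically in meat broth, washed in PBS, and 1 µL of 0.5 OD600 culture added per 300 µL medium. […] Cytokine in supernatant measured by ELISA; three independent replicates.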

Series [11] has as its system Pseudomonas aeruginosa. Nature of the series: Antibacterial activity against Pseudomonas aeruginosa BAA 1744 assessed as inhibition of bacterial growth incubated for 24 hrs by absorbance based microplate reader analysis. Format: functional. The essentials:
as §2

Series [12] has as its system Escherichia coli. Nature of the series: Bactericidal activity against Escherichia coli ATCC 33694 assessed as inhibition of bacterial growth at MIC concentration incubated for 48 hrs by broth microdilution assay. Format: functional, organism-based. The essentials: as §3
Series [13] has as its system Salmonella enterica. The series is described as follows: Antibacterial activity against Salmonella enterica ATCC 13314 assessed as inhibition of bacterial growth incubated for 24 hrs by absorbance based microplate reader analysis. Format: functional. In short, it runs like this: as §2
Series [14] has as its system Staphylococcus aureus. Nature of the series: Bactericidal activity against Staphylococcus aureus ATCC 25923 assessed as inhibition of bacterial growth at MIC concentration incubated for 48 hrs by broth microdilution assay. Format: functional, organism-based. In short, it runs like this:
as §3

Series [15] has as its system Pseudomonas aeruginosa. The series is described as follows: Bactericidal activity against Pseudomonas aeruginosa BAA 1744 assessed as inhibition of bacterial growth at MIC concentration incubated for 48 hrs by broth microdilution assay. Format: functional, organism-based. In short, it runs like this:
as §3

The test system of series [16] is Listeria monocytogenes. The series is described as follows: Antibacterial activity against Listeria monocytogenes ATCC 15313 assessed as inhibition of bacterial growth incubated for 24 hrs by absorbance based microplate reader analysis. Format: functional. Conditions: for MIC: read-out: MIC100. The essentials:
(§5)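 Broth microdilution. A single colony was grown 24 h in its recommended broth, then diluted 1:10 000 in the same medium. Peptide serial dilutions were added from DMSO stock at 4 µL per 196 µL inoculated medium. Plates were incubated aerobically or anaerobically as each pathogen requires, at 37 °C for 24 h, and OD600 was read. Duplicate wells; assay repeated five times independently.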

Series [17] has as its system Staphylococcus aureus. The series is described as follows: Antibacterial activity against methicillin resistant Staphylococcus aureus BAA 2313 assessed as inhibition of bacterial growth incubated for 24 hrs by absorbance based microplate reader analysis. Format: functional. The essentials: as §5
For series [18], the system named is Caco-2. The series is described as follows: Anti-inflammatory activity in human Caco-2 cells infected with Clostridium difficile ATCC 43602 assessed as reduction in TNFalpha level at MIC concentration by ELISA relative to control. Format: functional. More on the design: scale not given: the % may be the effect or the level left. In short, it runs like this:
as §4

Take H-IGPLVIPVAAIL-NH2: the outcome in the series on Staphylococcus aureus [1], in the series with Enterococcus faecium [2], in the series on Clostridioides difficile [7], in the series with Salmonella enterica [8], with Listeria monocytogenes [9] and with Escherichia coli [12] was Active. The outcome in the series with Staphylococcus aureus [14] and with Pseudomonas aeruginosa [15] was Active. In addition, the MIC with Clostridioides difficile [3] stood at 1.8 µM; with Enterococcus faecium [5] it was 1.5 µM. This compound also displayed a Retention_time in [4] of 15.83 min. The result in the series with Escherichia coli [6], in the series on Pseudomonas aeruginosa [11] and in the series with Salmonella enterica [13] was inactive. Moreover, the Activity in the series on Caco-2 [10] turned out to be 25%.
Consider `CCc1c(Cl)c(O)c(Cl)c(O)c1C(=O)O[C@H]1[C@H](O)[C@H](OC)[C@H](OC/C2=C\C=C\C[C@H](O)/C(C)=C/[C@H](CC)[C@@H](O[C@@H]3OC(C)(C)[C@@H](OC(=O)C(C)C)[C@H](O)[C@@H]3O)/C(C)=C/C(C)=C/C[C@@H]([C@@H](C)O)OC2=O)O[C@@H]1C` [FIDAXOMICIN], for which the values for the MIC in the series with Clostridioides difficile [3], with Enterococcus faecium [5] and in the series on Listeria monocytogenes [16] were 1 µM (≈ 1.06 µg/mL), 2 µM (≈ 2.12 µg/mL) and 1 µM (≈ 1.06 µg/mL), respectively.
For H-LSKISGGIGP-NH2, the result in the series on Staphylococcus aureus [1], with Enterococcus faecium [2], with Clostridioides difficile [7], with Salmonella enterica [8], in the series on Listeria monocytogenes [9] and in the series on Escherichia coli [12] was Active. Besides, the result with Staphylococcus aureus [14] and in the series with Pseudomonas aeruginosa [15] was Active. In series [4], the Retention_time amounted to 13.63 min. Moreover, the result with Enterococcus faecium [5], in the series with Escherichia coli [6], in the series with Staphylococcus aureus [17], in the series on Pseudomonas aeruginosa [11] and in the series with Salmonella enterica [13] was inactive.
For H-LSKISG-NH2, the outcome in the series with Staphylococcus aureus [1], in the series on Enterococcus faecium [2], with Clostridioides difficile [7], in the series on Salmonella enterica [8], with Listeria monocytogenes [9] and in the series on Escherichia coli [12] was Active. The outcome in the series on Staphylococcus aureus [14] and in the series on Pseudomonas aeruginosa [15] was Active. In addition, in series [4], the Retention_time is recorded as 9.94 min. The outcome with Enterococcus faecium [5], in the series on Escherichia coli [6], with Staphylococcus aureus [17], with Pseudomonas aeruginosa [11] and with Salmonella enterica [13] was inactive.
In the case of `CC[C@H](C)[C@H](NC(=O)[C@H](C)NC(=O)[C@H](C)NC(=O)[C@@H](N)C(C)C)C(=O)N[C@@H](CC(C)C)C(=O)NCC(=O)N[C@@H](Cc1ccccc1)C(=O)N[C@@H](CC(C)C)C(=O)N[C@@H](C)C(=O)N[C@H](C(N)=O)[C@@H](C)O`, the Retention_time in series [4] is recorded as 14.9 min.
Turning to `CC[C@H](C)[C@H](NC(=O)[C@H](C)NC(=O)[C@H](C)NC(=O)[C@@H](N)C(C)C)C(=O)N[C@@H](CC(C)C)C(=O)NCC(=O)N[C@@H](Cc1ccccc1)C(=O)N[C@@H](CC(C)C)C(=O)N[C@@H](C)C(=O)N[C@@H](C(N)=O)[C@H](C)O`, the result with Staphylococcus aureus [1], in the series on Enterococcus faecium [2], in the series with Clostridioides difficile [7], with Salmonella enterica [8], in the series on Listeria monocytogenes [9] and in the series on Escherichia coli [12] was Active. Moreover, the outcome with Staphylococcus aureus [14] and with Pseudomonas aeruginosa [15] was Active. In addition, the result in the series on Enterococcus faecium [5], in the series on Escherichia coli [6], in the series on Listeria monocytogenes [16], in the series on Staphylococcus aureus [17], in the series on Pseudomonas aeruginosa [11] and in the series on Salmonella enterica [13] was inactive.
Regarding H-DAWNHADELV-NH2, the outcome in the series on Staphylococcus aureus [1], in the series on Enterococcus faecium [2], in the series on Clostridioides difficile [7], in the series with Salmonella enterica [8], in the series on Listeria monocytogenes [9] and with Escherichia coli [12] was Active. In addition, the outcome in the series with Staphylococcus aureus [14] and with Pseudomonas aeruginosa [15] was Active. Moreover, the Activity with Caco-2 [18] is 0%. In series [4], the Retention_time worked out at 15.95 min. Also, the outcome in the series on Enterococcus faecium [5], with Escherichia coli [6], with Listeria monocytogenes [16], in the series with Pseudomonas aeruginosa [11] and with Salmonella enterica [13] was inactive.
Turning to H-KLNEVELSKISGG-NH2, the result with Staphylococcus aureus [1], in the series with Enterococcus faecium [2], with Clostridioides difficile [7], in the series on Salmonella enterica [8], in the series with Listeria monocytogenes [9] and in the series with Escherichia coli [12] was Active. Besides, the outcome in the series with Staphylococcus aureus [14] and in the series on Pseudomonas aeruginosa [15] was Active. The compound further returned a Retention_time in [4] of 14.98 min. In addition, the outcome with Escherichia coli [6], in the series with Pseudomonas aeruginosa [11] and with Salmonella enterica [13] was inactive. Further, the MIC with Listeria monocytogenes [16] is 2.6 µM.
H-MNKLNEVELSKI-NH2: the result with Staphylococcus aureus [1], in the series on Enterococcus faecium [2], in the series on Clostridioides difficile [7], with Salmonella enterica [8], in the series with Listeria monocytogenes [9] and in the series on Escherichia coli [12] was Active. Further, the outcome in the series with Staphylococcus aureus [14] and in the series with Pseudomonas aeruginosa [15] was Active. Also, in [4], the Retention_time stood at 11.81 min. Moreover, the outcome in the series with Enterococcus faecium [5], with Escherichia coli [6], in the series with Staphylococcus aureus [17], in the series on Pseudomonas aeruginosa [11] and in the series with Salmonella enterica [13] was inactive.
With H-KISGGIGPLV-NH2, the result in the series on Staphylococcus aureus [1], in the series on Enterococcus faecium [2], in the series on Clostridioides difficile [7], in the series on Salmonella enterica [8], in the series with Listeria monocytogenes [9] and with Escherichia coli [12] was Active. The result with Staphylococcus aureus [14] and with Pseudomonas aeruginosa [15] was Active. The compound also showed a Retention_time in [4] of 17.32 min. Also, the outcome with Enterococcus faecium [5], in the series with Escherichia coli [6], in the series with Listeria monocytogenes [16], in the series on Staphylococcus aureus [17], with Pseudomonas aeruginosa [11] and with Salmonella enterica [13] was inactive.
Take H-HADELVAGVKQ-NH2: the result in the series on Staphylococcus aureus [1], in the series on Enterococcus faecium [2], with Clostridioides difficile [7], in the series with Salmonella enterica [8], with Listeria monocytogenes [9] and with Escherichia coli [12] was Active. Besides, the outcome in the series with Staphylococcus aureus [14] and with Pseudomonas aeruginosa [15] was Active. The compound also displayed a Retention_time in series [4] of 9.41 min. Moreover, the result in the series with Escherichia coli [6], with Pseudomonas aeruginosa [11] and with Salmonella enterica [13] was inactive.
`O=C(O)c1cn(C2CC2)c2cc(N3CCNCC3)c(F)cc2c1=O` [CIPROFLOXACIN]: the MIC in the series on Enterococcus faecium [5] was determined as 4 µM (≈ 1.33 µg/mL).
